From BindingDB's records for doi:10.1016/j.bmc.2012.09.049 (University of Copenhagen, 2012)

What was measured:
[1] = target: Excitatory amino acid transporter 1 (Homo sapiens, UniProt P43003); experiment: Inhibition of [3H]-D-aspartate uptake at human EAAT1 expressed in HEK293 cells after 6 mins by scintillation counting
Method in brief: (§1)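 Each transporter subtype stably expressed in its own HEK293 cell line. Inhibitor potency measured as block of [³H]-D-aspartate uptake into these cells and reported as IC₅₀ values.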

[2] = target: Excitatory amino acid transporter 2 (Homo sapiens, UniProt P43004); experiment: Inhibition of [3H]-D-aspartate uptake at human EAAT2 expressed in HEK293 cells after 6 mins by scintillation counting; method in brief: as §1
[3] = target: T1, Excitatory amino acid transporter 3 (Homo sapiens, UniProt P43005); experiment: Inhibition of [3H]-D-aspartate uptake at human EAAT3 expressed in HEK293 cells after 6 mins by scintillation counting; method in brief: as §1
T1 sequence (P43005 whole entry): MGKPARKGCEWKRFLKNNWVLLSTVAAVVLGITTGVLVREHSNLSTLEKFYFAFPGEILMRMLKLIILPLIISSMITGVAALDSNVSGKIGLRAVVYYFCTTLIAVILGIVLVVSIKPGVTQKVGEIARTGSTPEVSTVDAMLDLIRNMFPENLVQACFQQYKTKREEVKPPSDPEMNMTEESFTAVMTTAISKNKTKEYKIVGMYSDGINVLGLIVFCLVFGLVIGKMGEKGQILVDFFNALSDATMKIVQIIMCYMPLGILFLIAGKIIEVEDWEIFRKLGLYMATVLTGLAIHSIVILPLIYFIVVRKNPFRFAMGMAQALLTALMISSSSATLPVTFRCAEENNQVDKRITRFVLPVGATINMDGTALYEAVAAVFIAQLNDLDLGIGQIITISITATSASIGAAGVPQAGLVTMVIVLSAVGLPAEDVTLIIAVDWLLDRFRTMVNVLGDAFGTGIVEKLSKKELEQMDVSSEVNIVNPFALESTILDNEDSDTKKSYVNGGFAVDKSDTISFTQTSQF

Excitatory amino acid transporter 2, sequence (P43004 whole entry): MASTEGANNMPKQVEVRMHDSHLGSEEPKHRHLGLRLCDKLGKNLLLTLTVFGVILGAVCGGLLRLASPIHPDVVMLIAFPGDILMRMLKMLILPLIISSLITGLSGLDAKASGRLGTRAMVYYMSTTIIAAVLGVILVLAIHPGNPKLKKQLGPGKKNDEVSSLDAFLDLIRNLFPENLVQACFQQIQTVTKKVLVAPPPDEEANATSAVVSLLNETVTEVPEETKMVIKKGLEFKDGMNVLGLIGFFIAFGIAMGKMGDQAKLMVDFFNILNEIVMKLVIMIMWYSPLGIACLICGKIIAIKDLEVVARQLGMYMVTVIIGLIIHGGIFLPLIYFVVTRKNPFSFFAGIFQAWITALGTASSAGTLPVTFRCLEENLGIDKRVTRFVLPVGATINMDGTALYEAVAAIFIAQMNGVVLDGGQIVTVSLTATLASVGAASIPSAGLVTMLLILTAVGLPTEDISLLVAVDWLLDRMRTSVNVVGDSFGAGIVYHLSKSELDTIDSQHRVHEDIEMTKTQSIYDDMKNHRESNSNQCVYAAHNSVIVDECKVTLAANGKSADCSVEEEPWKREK
Excitatory amino acid transporter 1, sequence (P43003 whole entry): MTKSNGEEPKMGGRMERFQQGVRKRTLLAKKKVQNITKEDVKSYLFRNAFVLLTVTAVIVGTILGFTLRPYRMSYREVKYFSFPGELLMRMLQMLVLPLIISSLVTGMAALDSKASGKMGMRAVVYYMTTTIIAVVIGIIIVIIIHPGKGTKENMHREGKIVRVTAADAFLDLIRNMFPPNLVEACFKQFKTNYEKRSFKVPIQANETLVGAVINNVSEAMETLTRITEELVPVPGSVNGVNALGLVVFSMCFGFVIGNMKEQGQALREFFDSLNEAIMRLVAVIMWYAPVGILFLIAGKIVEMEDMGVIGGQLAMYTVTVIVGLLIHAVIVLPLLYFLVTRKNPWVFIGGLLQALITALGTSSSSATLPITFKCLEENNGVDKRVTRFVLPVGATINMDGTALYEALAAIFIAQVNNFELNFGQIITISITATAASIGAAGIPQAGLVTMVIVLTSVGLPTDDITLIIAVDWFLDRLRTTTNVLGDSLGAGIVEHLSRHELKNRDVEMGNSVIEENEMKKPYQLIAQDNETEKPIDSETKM

IC50 [1] [µM] | IC50 [2] [µM] | IC50 [3] [µM] | Compound
> 316 | > 300 | > 300 | CCN(CC)c1ccc2c(C)c(-c3ccc(C4C5=C(CC(c6ccccc6)CC5=O)OC(=N)C4C#N)cc3)c(=O)oc2c1 (configuration not stated)
> 316 | > 300 | > 300 | COc1ccc2c(C)c(-c3ccc(C4C5=C(CC(c6ccccc6)CC5=O)OC(=N)C4C#N)cc3)c(=O)oc2c1 (configuration not stated)
> 316 | > 300 | > 300 | CCN(CC)c1ccc2c(C3C4=C(CC(c5cccc6ccccc56)CC4=O)OC(=N)C3C#N)cc(=O)oc2c1 (configuration not stated)
> 316 | > 300 | > 300 | COc1ccc2c(C3C4=C(CC(c5ccccc5)CC4=O)OC(=N)C3C#N)cc(=O)oc2c1 (configuration not stated)
